In ChEMBL document CHEMBL1143811, “Bis-acridines as lead antiparasitic agents: structure-activity analysis of a discrete compound library in vitro” (Antimicrob Agents Chemother, 2007):
Values after ≈ are worked out from the molar mass of the structure shown. Active and inactive are the calls of the source. No cut-off for these calls is given here.

Experiments:
[1] = test system: Plasmodium falciparum; assay: Antimicrobial activity against chloroquine-sensitive Plasmodium falciparum 3D7 after 72 hrs; format: functional, organism-based; details: 3D7, 72 h
[2] = test system: Plasmodium falciparum; assay: Antimicrobial activity against chloroquine-resistant Plasmodium falciparum W2 after 72 hrs; format: functional, organism-based; details: W2, 72 h
[3] = test system: Trypanosoma brucei brucei; assay: Antimicrobial activity against Trypanosoma brucei brucei clone 427-221a after 48 hrs; format: functional, organism-based
Method in brief: (§1)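 Bloodstream-form T. b. brucei in Baltz medium (~10^4/ml) and HL-60 cells in RPMI 1640 (~10^5/ml), both with 16.7% FBS, were exposed 48 h at 37°C in 5% CO2 to compound up to 10 µM in 1% final DMSO. Live cells were hemocytometer-counted, by motility (trypanosomes) or trypan blue exclusion (HL-60). EC50 was taken by regression versus DMSO cultures from three experiments. MIC was the lowest fully lethal concentration, judged microscopically.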

[4] = (§2) Cytotoxicity against human HL60 cells; format: cell-based, HL-60; details: human, HL-60 cells; read-out: MIC; method in brief: as §1
[5] = test system: HL-60; assay: as §2; format: cell-based; details: Homo sapiens, HL-60; method in brief: as §1
[6] = Selectivity index, ratio of EC50 for HL60 cells to EC50 for Trypanosoma brucei brucei clone 427-221a; format: functional, HL-60; method in brief: as §1
[7] = Selectivity index, ratio of MIC for HL60 cells to MIC for Trypanosoma brucei brucei clone 427-221a; format: functional, HL-60; method in brief: as §1
[8] = test system: Leishmania donovani; assay: Antileishmanial activity against Leishmania donovani MHOM/SD/00/1S-2D promastigotes assessed as parasite death at 10 uM after 72 hrs; format: functional
Method in brief: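 Promastigotes seeded at 1.5 x 10^5 cells/ml in medium 199 with 10% heat-inactivated FBS. Compound added at a final 10 µM, in triplicate, in sealed flasks at 27°C for up to 7 days. Aliquots taken daily and viability read by CellTiter-Glo luminescence. Result given as percent reduction in viability relative to DMSO-treated cultures. Controls were K11777 or amphotericin B at 10 µM.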

[9] = test system: Entamoeba histolytica; assay: Antimicrobial activity against Entamoeba histolytica HM1 IMSS trophozoites after 48 hrs; format: functional, organism-based; details: 60 h, in the assay text read “60 hrs” for “48 hrs”
Method in brief: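 Trophozoites were grown axenically in TYI-S-33 with 10% bovine adult serum and seeded at ~10^4 cells/well. Compound (range up to 10 µM) was added to 48-h log-phase cultures, then incubated 60 h at 37°C under anaerobic conditions. Viability was read by CellTiter-Glo luminescence. EC50 came from quadruplicate wells in two independent experiments.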

[10] = test system: Trichomonas vaginalis; assay: Antimicrobial activity against Trichomonas vaginalis G3 assessed as parasite death at 10 uM after 24 hrs; format: functional
Method in brief: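 G3 strain grown in Diamond's medium at 37°C. Assay culture set up as 0.5 ml dense culture diluted into 5.0 ml complete medium. Compound at a final 10 µM for 24 h at 37°C. Motile cells counted by hemocytometer. Result is percent dead parasites relative to DMSO-treated cultures, from five separate experiments. Controls were untreated, DMSO and metronidazole.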

[11] = Cytotoxicity against BALB/c mouse peritoneal macrophages at 10 uM after 48 hrs hrs; format: cell-based; details: macrophage
[12] = test system: Leishmania major; assay: Antileishmanial activity against Leishmania major MHOM/IL/81/FE/BNI amastigotes after 48 hrs at 1 uM; format: functional, organism-based
Method in brief: (§3)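 Peritoneal macrophages from BALB/c mice (6-8 wk) adhered 2 h at 37°C, infected 24 h with stationary-phase L. major promastigotes at 10:1 parasite:macrophage, washed, then exposed 48 h to compound at 0.0001 to 10 µM. Intracellular amastigotes stained with acridine orange/ethidium bromide and counted by fluorescence microscopy; percent amastigotes cleared versus DMSO-treated cultures; three repeats.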

[13] = test system: Leishmania major; assay: Antileishmanial activity against Leishmania major MHOM/IL/81/FE/BNI amastigotes after 48 hrs; format: functional, organism-based; method in brief: as §3
[14] = test system: Schistosoma mansoni; assay: Antimicrobial activity against Schistosoma mansoni assessed as worm vitality at 6 uM after 4 hrs; format: functional, organism-based
Method in brief: (§4)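 20-day-old worms were obtained by perfusion of BALB/c mice infected with 200 cercariae. About 20 worms/well were kept in Basch 169 with 10% bovine calf serum, preincubated 24 h at 37°C in 5% CO2, then exposed to 1, 3 or 6 µM. Vitality (feeding, flexing, gut peristalsis; death = nonmotile, shrunken, dark) was scored at 4 and 18 h in two experiments.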

[15] = test system: Plasmodium falciparum; assay: Antimalarial activity against chloroquine-resistant Plasmodium falciparum FcB1R after 72 hrs; format: functional, organism-based
[16] = test system: Trypanosoma brucei brucei; assay: Antimicrobial activity against Trypanosoma brucei brucei clone 427-221a at 1.56 uM; format: functional
[17] = test system: MRC5; assay: Toxicity against human MRC5 cells at 3.13 uM; format: cell-based; details: mrc5, 3.13 µM
[18] = test system: Schistosoma mansoni; assay: Antimicrobial activity against Schistosoma mansoni assessed as worm vitality at 3 uM after 4 hrs; format: functional, organism-based; method in brief: as §4

| Compound | EC50 [1] [nM] | EC50 [2] [nM] | EC50 [3] [nM] | MIC [3] [µM] | MCC [4] [µM] | EC50 [5] [nM] | Ratio EC50 [6] | Ratio [7] | Activity [8] [%] | EC50 [9] [nM] | Activity [10] [%] | Activity [11] | Activity [12] | EC50 [13] [nM] | Activity [14] | EC50 [15] [nM] | Activity [16] [%] | Activity [17] [%] | Activity [18] |
| --- | --- | --- | --- | --- | --- | --- | --- | --- | --- | --- | --- | --- | --- | --- | --- | --- | --- | --- | --- |
| COc1ccc2nc3cc(Cl)ccc3c(NCCCCCCCCNc3c4ccc(Cl)cc4nc4ccc(OC)nc34)c2n1 | 62 | 69 | 31 | 1 (≈ 0.63 µg/mL) | > 10 | 26300 | 859 | >10 | 42 | 5000 | 59 | Toxic | inactive |  |  |  |  |  |  |
| CCN(CC)CCCC(C)Nc1c2ccc(Cl)cc2nc2ccc(OC)cc12 (centres undefined) [QUINACRINE] | 11 | 33 |  |  |  |  |  |  |  |  |  |  |  |  |  |  |  |  |  |
| COc1ccc2nc3cc(Cl)ccc3c(NCCCCNCCCCCNCCCNc3c4ccc(Cl)cc4nc4ccc(OC)cc34)c2c1 | 125 | 129 | 1.9 | 1 (≈ 0.714 µg/mL) | 10 | 270 | 140 | 10 | 98 | 5000 | 66 | Toxic |  | 600 | Active |  |  |  |  |
| COc1ccc2nc3cc(Cl)ccc3c(NCCCCN(CCCNc3c4ccc(Cl)cc4nc4ccc(OC)cc34)C(=O)[C@H](C)NC(=O)OC(C)(C)C)c2c1 | 598 | 629 | 3.5 | 1 (≈ 0.8 µg/mL) | 10 | 1650 | 469 | 10 | 49 | 5000 | 95 | Toxic | inactive |  |  | 330 | 100 | 0 |  |
| COc1ccc2nc3cc(Cl)ccc3c(NCCCCCCCCNc3c4ccc(Cl)cc4nc4ccc(OC)cc34)c2c1 | 115 | 124 | 8.6 | 1 (≈ 0.628 µg/mL) | 10 | 1650 | 191 | 10 | 99 | 500 | 100 | Toxic | inactive |  |  | 19 | 100 | 20 |  |
| COc1ccc2nc3cc(Cl)ccc3c(NCCNCCNc3c4ccc(Cl)cc4nc4ccc(OC)cc34)c2c1 | 618 | 791 | 218 | 10 (≈ 5.87 µg/mL) | > 10 | 9470 | 43 | >1 | 47 | 5000 | 0 | Toxic | inactive |  |  | 63 | 100 | 100 |  |
| COc1ccc2nc3cc(Cl)ccc3c(NCCCCCCCCCCNc3c4ccc(Cl)cc4nc4ccc(OC)cc34)c2c1 | 95 | 116 | 25 | 1 (≈ 0.656 µg/mL) | 10 | 3140 | 125 | 10 | 96 | 500 | 100 | Toxic | inactive |  |  | 57 | 100 | 0 |  |
| COc1ccc2nc3cc(Cl)ccc3c(NCCCNCCCNCCCNc3c4ccc(Cl)cc4nc4ccc(OC)cc34)c2c1 | 121 | 147 | 1.4 | 1 (≈ 0.672 µg/mL) | 10 | 142 | 98 | 10 | 73 | 5000 | 0 |  |  | 3000 | Active |  |  |  |  |
| COc1ccc2nc3cc(Cl)ccc3c(NCCCN(C)CCCNc3c4ccc(Cl)cc4nc4ccc(OC)cc34)c2c1 | 790 | 1080 | 0.9 | 0.1 (≈ 0.0629 µg/mL) | 10 | 1180 | 1326 | 100 | 99 | 500 | 92 |  |  | 6000 | Active |  |  |  | Active |
| CCN(CC)CCCC(C)Nc1ccnc2cc(Cl)ccc12 (centres undefined) [CHLOROQUINE] | 10 | 293 |  |  |  |  |  |  |  |  |  |  |  |  |  |  |  |  |  |
| COc1ccc2nc3cc(Cl)ccc3c(NCCCCNCCCNc3c4ccc(Cl)cc4nc4ccc(OC)nc34)c2n1 | 29 | 34 | 1.4 | 0.1 (≈ 0.0631 µg/mL) | 7 | 119 | 86 | 70 | 99 | 500 | 85 | Toxic | inactive |  | Active |  |  |  |  |
| Nc1nc(N)nc(Nc2ccc([As]3SCC(CO)S3)cc2)n1 (centres undefined) [MELARSOPROL] |  |  | 16 | 0.1 | 100 | 4270 | 267 | >1000 |  |  |  |  |  |  |  |  |  |  |  |
| C[C@@H]1[C@H](O)[C@@H](C)/C=C/C=C/C=C/C=C/C=C/C=C/C=C/[C@H](O[C@@H]2O[C@H](C)[C@@H](O)[C@H](N)[C@@H]2O)C[C@@H]2O[C@](O)(C[C@@H](O)C[C@@H](O)[C@H](O)CC[C@@H](O)C[C@@H](O)CC(=O)O[C@H]1C)C[C@H](O)[C@H]2C(=O)O [AMPHOTERICIN B] |  |  |  |  |  |  |  |  | 100 |  |  |  |  |  |  |  |  |  |  |
| COc1ccc2nc3cc(Cl)ccc3c(NCCCCN(CCCNc3c4ccc(Cl)cc4nc4ccc(OC)cc34)C(=O)CNC(=O)[C@H](C)N)c2c1 | 716 | 823 | 6.4 | 10 (≈ 7.57 µg/mL) | > 10 | 491 | 77 | >1 | 16 | 5000 | 0 | Toxic |  | 700 |  |  |  |  |  |
| COc1ccc2nc3cc(Cl)ccc3c(NCCCN3CCN(CCCNc4c5ccc(Cl)cc5nc5ccc(OC)cc45)CC3)c2c1 | 64 | 112 | 1.8 | 0.1 (≈ 0.0684 µg/mL) | 10 | 1480 | 836 | 100 | 46 | 5000 | 10 | Toxic | inactive |  |  | 17 | 60 | 0 |  |
| O=C(C1CCCCC1)N1CC(=O)N2CCc3ccccc3C2C1 (centres undefined) |  |  |  |  |  |  |  |  |  |  |  |  |  |  | Active |  |  |  |  |
| CCCN(CCCCNc1c2ccc(Cl)cc2nc2ccc(OC)cc12)CCCNc1c2ccc(Cl)cc2nc2ccc(OC)cc12 | 120 | 319 | 1.4 | 1 (≈ 0.671 µg/mL) | 10 | 491 | 348 | 10 | 99 | 5000 | 90 | Toxic | inactive |  |  |  |  |  |  |
| COc1ccc2nc3cc(Cl)ccc3c(NCCCCN(CCCNc3c4ccc(Cl)cc4nc4ccc(OC)cc34)C(=O)CNC(=O)[C@H](C)NC(=O)OC(C)(C)C)c2c1 | 314 | 341 | 2.4 | 1 (≈ 0.857 µg/mL) | 10 | 270 | 111 | 10 | 37 | 5000 | 53 | Toxic | inactive |  |  |  |  |  |  |
